Results of several laboratories.
Protocols differ between the studies behind these lines. ≈ marks a conversion by molar mass, not a printed value.

SMILES	organism	assay	system	setting	endpoint	value
C/C(=N/NC(=O)c1cn(-c2ccccc2)nc1-c1ccc(F)cc1)c1c(O)cc(C)oc1=O	Bacillus subtilis	microbial growth	–	–	MIC	70 µg/mL (≈ 157 µM)
CC(=O)N1CCN(c2ccc(OCC3COC(Cn4ccnc4)(c4ccc(Cl)cc4Cl)O3)cc2)CC1 (stereo not shown)	Nakaseomyces glabratus	microbial growth, broth dilution	ATCC15126	48 h	MIC	8 µg/mL (≈ 15.1 µM)
CNC(C)C1CCC(N)C(OC2C(N)CC(N)C(OC3OCC(C)(O)C(NC)C3O)C2O)O1 (stereo not shown)	Bacillus subtilis	microbial growth, broth dilution	–	–	MIC	1 µg/mL (≈ 2.09 µM)
CC(=O)ON=C1C=CC(=C(C#N)c2ccccc2)C=C1	Nakaseomyces glabratus	microbial growth, broth dilution	ATCC15126	48 h	MIC	16 µg/mL (≈ 60.5 µM)
O=C(Nc1ccc(F)cc1F)c1ccc(COC(Cn2ccnc2)c2ccc(Cl)cc2Cl)cc1 (stereo not shown)	Nakaseomyces glabratus	microbial growth, broth dilution	–	–	MIC80	0.03 µg/mL (≈ 0.0597 µM)
O=C(O)c1cn(C2CC2)c2cc(N3CCNCC3)c(F)cc2c1=O	Bacillus subtilis	microbial growth, well diffusion	ATCC6051	100 µg/mL	inhibition zone	30 mm
C/C(=N/NC(=O)c1cn(-c2ccccc2)nc1-c1ccccc1)c1c(O)cc(C)oc1=O	Bacillus subtilis	microbial growth	–	–	MIC	50 µg/mL (≈ 117 µM)
C#CCOC(=O)ON=C1C=CC(=C(C#N)c2ccccc2)C=C1	Nakaseomyces glabratus	microbial killing, broth dilution	ATCC15126	48 h	MFC	16 µg/mL (≈ 52.6 µM)
C[C@@H]1[C@H](O)[C@@H](C)/C=C/C=C/C=C/C=C/C=C/C=C/C=C/[C@H](O[C@@H]2O[C@H](C)[C@@H](O)[C@H](N)[C@@H]2O)C[C@@H]2O[C@](O)(C[C@@H](O)C[C@@H](O)[C@H](O)CC[C@@H](O)C[C@@H](O)CC(=O)O[C@H]1C)C[C@H](O)[C@H]2C(=O)O	Cryptococcus neoformans	microbial growth, broth dilution	–	72 h	MIC	0.25 µg/mL (≈ 0.271 µM)
O=C(Nc1cccc(Br)c1)c1ccc(COC(Cn2ccnc2)c2ccc(Cl)cc2Cl)cc1 (stereo not shown)	Nakaseomyces glabratus	microbial growth, broth dilution	–	–	MIC80	0.125 µg/mL (≈ 0.229 µM)
C/C(=N/NC(=O)c1cn(-c2ccccc2)nc1-c1ccc(Br)cc1)c1c(O)cc(C)oc1=O	Bacillus subtilis	microbial growth	–	–	MIC	70 µg/mL (≈ 138 µM)
C#CCON=C1C=CC(=C(C#N)c2ccccc2)C=C1	Nakaseomyces glabratus	microbial killing, broth dilution	ATCC15126	48 h	MFC	32 µg/mL (≈ 123 µM)
O=C(Nc1ccc(Cl)cc1)c1ccc(COC(Cn2ccnc2)c2ccc(Cl)cc2Cl)cc1 (stereo not shown)	Nakaseomyces glabratus	microbial growth, broth dilution	–	–	MIC80	0.125 µg/mL (≈ 0.25 µM)
C[C@@H]1[C@H](O)[C@@H](C)/C=C/C=C/C=C/C=C/C=C/C=C/C=C/[C@H](O[C@@H]2O[C@H](C)[C@@H](O)[C@H](N)[C@@H]2O)C[C@@H]2O[C@](O)(C[C@@H](O)C[C@@H](O)[C@H](O)CC[C@@H](O)C[C@@H](O)CC(=O)O[C@H]1C)C[C@H](O)[C@H]2C(=O)O	Cryptococcus neoformans	microbial growth, broth dilution	H99	48 h	MIC	0.5 µg/mL (≈ 0.541 µM)
C=CC(=O)ON=C1C=CC(=C(C#N)c2ccccc2)C=C1	Nakaseomyces glabratus	microbial growth, broth dilution	ATCC15126	48 h	MIC	16 µg/mL (≈ 57.9 µM)
Cc1ccc(NC(=O)c2ccc(COC(Cn3ccnc3)c3ccc(Cl)cc3Cl)cc2)cc1 (stereo not shown)	Nakaseomyces glabratus	microbial growth, broth dilution	–	–	MIC80	0.06 µg/mL (≈ 0.125 µM)
